Measured values pooled from the literature.
Each line is one published result; the experiments were not run side by side. pIC50: −log10 of the molar value.
Target: Acetylcholinesterase (ACHE, Homo sapiens, UniProt P22303)
Observed: enzyme activity
Mode: inhibitor

CN1CCN(CCOc2ccc3occc(=O)c3c2)CC1  pIC50 (Ellman; pH 7.4): 4.14
C#CCNc1nc(NCCCCC2CCN(Cc3ccccc3)CC2)c(C#N)c(-c2ccccc2)c1C#N  pIC50 (Ellman): 8.22
C=CCn1c2cc(OC(=O)CCCN3CCN(Cc4ccccc4)CC3)ccc2c2ccnc(C)c21  pIC50 (Ellman): 7.30
CCOP(=O)(OCC)Oc1ccc2c(C)c(Cl)c(=O)oc2c1  pIC50 (Ellman): 6.95
C=CCn1c2cc(OC(=O)CCCCN3CCN(Cc4cccc(C(F)(F)F)c4)CC3)ccc2c2ccnc(C)c21  pIC50 (Ellman): 6.13
O=c1[nH]cc(Br)c(=O)[nH]1  pIC50 (Ellman): 6.82
O=C(CN1C2=NCCN2c2ccccc21)c1ccc(-c2ccccc2)cc1  pIC50: 4.71
C=CCn1c2cc(OC(=O)CCCCN3CCN(Cc4ccccc4C(F)(F)F)CC3)ccc2c2ccnc(C)c21  pIC50 (Ellman): 7.32
CCC(CC)CSc1ccccc1OC(=O)NC  pIC50 (Ellman): 5.29
C=CCn1c2cc(OC(=O)CCCCN3CCN(Cc4ccc(C(F)(F)F)cc4)CC3)ccc2c2ccnc(C)c21  pIC50 (Ellman): 6.91
CC[n+]1c(-c2ccccc2)c2cc(N)ccc2c2ccc(N)cc21  pIC50 (Ellman): 4.64
CN1CCN(CCCCOc2ccc3occc(=O)c3c2)CC1  pIC50 (Ellman; pH 7.4): 5.19
COc1cc(NS(C)(=O)=O)ccc1Nc1c2ccccc2nc2ccccc12  pIC50: 4.65
CNC(=O)Oc1cccc2ccccc12  pIC50 (Ellman): 5.56
C#CCNc1nc(NCCCCC2CCN(Cc3ccccc3)CC2)c(C#N)cc1C#N  pIC50 (Ellman): 8.54
CCOP(=S)(OCC)O/N=C(\C#N)c1ccccc1  pIC50: 4.65
C=CCn1c2cc(OC(=O)CCCCN3CCN(Cc4ccc(Cl)cc4)CC3)ccc2c2ccnc(C)c21  pIC50 (Ellman): 6.55
C#CCN(C)c1nc(NCCCC2CCN(Cc3ccccc3)CC2)c(C#N)cc1C#N  pIC50 (Ellman): 7.58
C=CCn1c2cc(OC(=O)CCCCN3CCN(Cc4ccccc4Cl)CC3)ccc2c2ccnc(C)c21  pIC50 (Ellman): 6.93
Cc1cc(O)nc(O)n1  pIC50 (Ellman): 6.72
C=CCn1c2cc(OC(=O)CCCCCN3CCN(Cc4ccccc4)CC3)ccc2c2ccnc(C)c21  pIC50 (Ellman): 6.81
CC(=O)n1ccc(=O)[nH]c1=O  pIC50 (Ellman): 6.87
